From ChEMBL document CHEMBL3046705, “Design and synthesis of benzoylphenylureas with fluorinated substituents on the aniline ring as insect growth regulators” (2011)

How the values were obtained:
Assay type in all cases: functional
Mythimna separata [1] = assay: Insecticidal activity against fourth-instar larval stage of Mythimna separata (Oriental armyworm) infested drug-pretreated corn leaves assessed as mortality at 50 mg/l at 25 +/-1 degC after 4 days
Culex pipiens pallens [2] = assay: Insecticidal activity against fourth-instar larval stage of Culex pipiens pallens (mosquito) assessed as mortality at 0.05 mg/l at 25 +/-1 degC after 8 days; settings: 192 h
Summary of the method: (§1)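 Larvicidal test against mosquito larvae followed a previously reported procedure. Test solutions were made by dissolving each compound in acetone and adding distilled water to give the series of concentrations.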

Culex pipiens pallens [3] = assay: Insecticidal activity against fourth-instar larval stage of Culex pipiens pallens (mosquito) assessed as mortality at 0.025 mg/l at 25 +/-1 degC after 8 days; settings: 192 h; summary of the method: as §1
Mythimna separata [4] = assay: Insecticidal activity against fourth-instar larval stage of Mythimna separata (Oriental armyworm) infested drug-pretreated corn leaves assessed as mortality at 200 mg/l at 25 +/-1 degC after 4 days
Mythimna separata [5] = assay: Insecticidal activity against fourth-instar larval stage of Mythimna separata (Oriental armyworm) infested drug-pretreated corn leaves assessed as mortality at 100 mg/l at 25 +/-1 degC after 4 days
Culex pipiens pallens [6] = assay: Insecticidal activity against fourth-instar larval stage of Culex pipiens pallens (mosquito) assessed as mortality at 0.1 mg/l at 25 +/-1 degC after 8 days; settings: 192 h; summary of the method: as §1
Mythimna separata [7] = assay: Insecticidal activity against fourth-instar larval stage of Mythimna separata (Oriental armyworm) infested drug-pretreated corn leaves assessed as mortality at 5 mg/l at 25 +/-1 degC after 4 days
Mythimna separata [8] = assay: Insecticidal activity against fourth-instar larval stage of Mythimna separata (Oriental armyworm) infested drug-pretreated corn leaves assessed as mortality at 2.5 mg/l at 25 +/-1 degC after 4 days
Mythimna separata [9] = assay: Insecticidal activity against fourth-instar larval stage of Mythimna separata (Oriental armyworm) infested drug-pretreated corn leaves assessed as mortality at 1 mg/l at 25 +/-1 degC after 4 days
Culex pipiens pallens [10] = assay: Insecticidal activity against fourth-instar larval stage of Culex pipiens pallens (mosquito) assessed as mortality at 0.01 mg/l at 25 +/-1 degC after 8 days; settings: 192 h; summary of the method: as §1
Culex pipiens pallens [11] = assay: Insecticidal activity against fourth-instar larval stage of Culex pipiens pallens (mosquito) assessed as mortality at 0.005 mg/l at 25 +/-1 degC after 8 days; settings: 192 h; summary of the method: as §1
Culex pipiens pallens [12] = assay: Insecticidal activity against fourth-instar larval stage of Culex pipiens pallens (mosquito) assessed as mortality at 0.0025 mg/l at 25 +/-1 degC after 8 days; settings: 192 h; summary of the method: as §1
Culex pipiens pallens [13] = assay: Insecticidal activity against fourth-instar larval stage of Culex pipiens pallens (mosquito) assessed as mortality at 0.25 mg/l at 25 +/-1 degC after 8 days; settings: 192 h; summary of the method: as §1
Mythimna separata [14] = assay: Insecticidal activity against fourth-instar larval stage of Mythimna separata (Oriental armyworm) infested drug-pretreated corn leaves assessed as mortality at 10 mg/l at 25 +/-1 degC after 4 days
Mythimna separata [15] = assay: Insecticidal activity against fourth-instar larval stage of Mythimna separata (Oriental armyworm) infested drug-pretreated corn leaves assessed as mortality at 25 mg/l at 25 +/-1 degC after 4 days
Culex pipiens pallens [16] = assay: Insecticidal activity against fourth-instar larval stage of Culex pipiens pallens (mosquito) assessed as mortality at 2 mg/l at 25 +/-1 degC after 8 days; settings: 192 h; summary of the method: as §1

SMILES | mortality at 50 µg/mL (Mythimna separata [1]) [%] | mortality at 0.05 µg/mL (Culex pipiens pallens [2]) [%] | mortality at 0.025 µg/mL (Culex pipiens pallens [3]) [%] | mortality at 0.1 µg/mL (Culex pipiens pallens [6]) [%] | mortality at 5 µg/mL (Mythimna separata [7]) [%] | mortality at 2.5 µg/mL (Mythimna separata [8]) [%] | mortality at 1 µg/mL (Mythimna separata [9]) [%] | mortality at 0.005 µg/mL (Culex pipiens pallens [11]) [%] | mortality at 10 µg/mL (Mythimna separata [14]) [%] | also measured
O=C(NC(=O)c1c(F)cccc1F)Nc1ccc(OCC=C(Cl)Cl)cc1 | 60 | 70 | 60 | 100 |  |  |  |  |  | mortality at 200 µg/mL (Mythimna separata [4]): 90%; mortality at 100 µg/mL (Mythimna separata [5]): 80%
O=C(NC(=O)c1c(F)cccc1F)Nc1ccc(C(F)(C(F)(F)F)C(F)(F)F)cc1 |  |  |  |  | 100 | 90 | 0 | 90 |  | mortality at 0.01 µg/mL (Culex pipiens pallens [10]): 100%; mortality at 0.0025 µg/mL (Culex pipiens pallens [12]): 80%
O=C(NC(=O)c1c(F)cccc1F)Nc1ccc(Oc2cc(Cl)c(OC(F)(F)C(F)F)c(Cl)c2)cc1 |  |  |  |  |  | 100 | 0 | 100 |  | mortality at 0.0025 µg/mL (Culex pipiens pallens [12]): 50%
O=C(NC(=O)c1c(F)cccc1F)Nc1ccc(COC(C(F)(F)F)C(F)(F)F)cc1 | 0 | 30 |  | 80 |  |  |  |  |  | mortality at 0.25 µg/mL (Culex pipiens pallens [13]): 100%; mortality at 200 µg/mL (Mythimna separata [4]): 40%; mortality at 100 µg/mL (Mythimna separata [5]): 10%
O=C(NC(=O)c1c(F)cccc1F)Nc1cc(Cl)c(OC(F)(F)C(F)F)c(Cl)c1 [HEXAFLUMURON] |  |  |  |  |  |  |  |  | 80 | mortality at 0.25 µg/mL (Culex pipiens pallens [13]): 100%
O=C(NC(=O)c1c(F)cccc1F)Nc1ccc(OC(C(F)(F)F)C(F)(F)F)cc1 |  | 80 | 70 | 100 | 90 | 80 | 0 |  |  | 
O=C(NC(=O)c1c(F)cccc1F)Nc1ccc(COc2cc(Cl)c(OC(F)(F)C(F)F)c(Cl)c2)cc1 |  |  |  |  | 10 |  |  |  | 40 | mortality at 25 µg/mL (Mythimna separata [15]): 100%; mortality at 2 µg/mL (Culex pipiens pallens [16]): 0%
O=C(NC(=O)c1c(F)cccc1F)Nc1ccc(Oc2cc(Cl)c(OC(F)(F)C(F)F)c(Cl)c2)c(Cl)c1 | 100 |  | 100 |  |  |  |  | 30 | 60 | mortality at 0.01 µg/mL (Culex pipiens pallens [10]): 80%; mortality at 25 µg/mL (Mythimna separata [15]): 90%
